From PubChem BioAssay
Hck-Nef inh – blocks Nef-activated human Hck kinase. Recombinant Hck-YEEI plus Nef, Z-Lyte FRET kinase assay. inhibition, % at 20 µM. 0.68% of 220,000 active. AID 463187;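 active = Hck-Nef kinase inhibition above about 50%, limit read from the data; inactive = inhibition below that limit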
Biofilm kill mix – mixtures killing C. albicans biofilm. AID 1242. 0.02% of 120,000 active. inhibition, % at 7.6 µM. C. albicans biofilm persisters + clotrimazole, fluorescence viability; primary screen in compound mixtures of four per well;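 also: compounds exposed to preformed 24 h biofilms for 48 h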
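Test system: C. albicans biofilms. Buffer or medium: RPMI/MOPS medium, pH 7.0. Timing: 48 h compound exposure at 37 °C. Technique: Alamar Blue fluorescence. Evaluation: percent inhibition of biofilm viability.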
Mcl-1 Bim block – disrupts Bim peptide binding to human Mcl-1; inhibition, % at 10 µM; Q07820; Bead-based flow cytometry, Bim peptide-Mcl-1 binding; 0.1% of 190,000 active; AID 1009; in the data active = inhibition above about 40%
Target sequence (Q07820 whole entry, looked up): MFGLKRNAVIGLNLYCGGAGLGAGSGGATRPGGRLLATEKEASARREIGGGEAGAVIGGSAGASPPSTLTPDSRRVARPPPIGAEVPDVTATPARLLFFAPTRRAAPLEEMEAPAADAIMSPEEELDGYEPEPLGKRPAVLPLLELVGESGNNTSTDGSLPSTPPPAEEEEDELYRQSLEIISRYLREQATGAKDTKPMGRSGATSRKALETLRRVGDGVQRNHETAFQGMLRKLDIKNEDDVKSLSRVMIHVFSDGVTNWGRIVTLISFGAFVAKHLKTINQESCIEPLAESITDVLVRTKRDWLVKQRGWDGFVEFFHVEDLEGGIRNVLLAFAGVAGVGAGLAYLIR
14-3-3 Bad inh – disrupts binding of bovine 14-3-3 zeta to phospho-Bad peptide | P63103 | TR-FRET 14-3-3zeta/Dy647-pBad peptide displacement, 1 h | inhibition, % at 21.7 µM | 0.71% of 220,000 active | AID 781;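 active = inhibition above about 70%, limit read from the data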
Target sequence (P63103 whole entry, looked up): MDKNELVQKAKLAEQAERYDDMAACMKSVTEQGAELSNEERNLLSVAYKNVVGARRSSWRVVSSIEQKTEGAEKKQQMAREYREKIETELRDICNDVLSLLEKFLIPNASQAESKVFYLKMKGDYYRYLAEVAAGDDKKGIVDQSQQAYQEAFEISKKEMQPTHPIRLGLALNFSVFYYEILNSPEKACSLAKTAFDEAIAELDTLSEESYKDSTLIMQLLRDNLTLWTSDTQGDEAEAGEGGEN
Mcl1 Bid PPI – disrupts binding of human Mcl-1 to Bid peptide. Q07820. TR-FRET Mcl-1/Bid-Dy647 peptide binding, 1536-well. inhibition, % at 21.7 µM. 0.97% of 220,000 active;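 active = compounds that cut the binding signal by more than half at the single screening dose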;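 also: His-tagged Mcl-1 with europium anti-His antibody binding Bid BH3 peptide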
Mcl1 Noxa PPI – Mcl-1/Noxa interaction inhibition; TR-FRET Mcl-1/Noxa peptide binding, 2 h; Q07820; 1.5% of 220,000 active; inhibition, % at 21.7 µM;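 active = compounds that cut the protein-peptide binding signal by more than 50% relative to plate controls in a single-dose test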;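 also: His-tagged Mcl-1 with rhodamine Noxa BH3 peptide and terbium anti-His antibody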
Of the large screens only hits and unclear results are named; the others gave an inactive call; ! = a repeat was not active; [ ] = dose if it differs, or a comment. The list is not random: actives were taken first. Their share in the collection is about 3.2%.

O=C1N/C(=C\c2ccc(O)cc2)C(O)=C1C=NCc1ccccc1	Hck-Nef inh 69.3
CCOC(=O)C1CCN(c2c(NCCCN(CC)Cc3ccccc3)c(=O)c2=O)CC1	Mcl1 Noxa PPI 71.5 (no result: Biofilm kill mix)
CCN(C(=O)COC(=O)c1cc(-c2cccs2)nc2ccccc12)C1CCS(=O)(=O)C1 (stereo not drawn)	none
CC12CC(c3ccccc3O1)C(C(=O)NCc1ccccc1)C(=O)N2 (stereo not drawn)	none (no result: Biofilm kill mix)
CCOC(=O)c1c(C)c(-c2ccccc2)n(CC(=O)NCCCN(CC)CC)c1C	none
COc1ccc(C(=O)NCc2nnc(SCC(=O)N3CCOCC3)o2)cc1OC	none
CCOC(=O)Cn1nc(C)cc1NC(=O)c1cccnc1	none
Cc1ccc(CSc2nnc([C@@H]3CCCN3)o2)cc1	Mcl1 Bid PPI 62.5 (no result: Biofilm kill mix)
O=S(=O)(CC12C3C4C5C1C2C(Br)(C43)C51OCCO1)c1ccccc1 (stereo not drawn)	none
CC(=O)Nc1ccc2nc3c(=O)n(C)c(=O)n(C)c3nc2c1	Mcl1 Noxa PPI 58 (no result: Mcl-1 Bim block)
Cc1cc(/C=C2\SC(=S)NC2=O)cc(C)c1O	none (no result: Mcl-1 Bim block)
CCN(C(=O)CSc1nnc(-c2ccncc2)n1Cc1ccccc1)C1CCS(=O)(=O)C1 (stereo not drawn)	none
CCN1CCN(CC(=O)c2c[nH]c3ccc(C)cc23)CC1	Mcl-1 Bim block 59 (no result: Biofilm kill mix)
CCOC(=O)c1c(C)[nH]c(C(=O)CSc2nc3ccccc3o2)c1C	Mcl1 Noxa PPI 69 (no result: Biofilm kill mix)
COc1ccc(Cc2c(O)nc(SCC(=O)NC(C)(C)C)[nH]c2=O)cc1	none
CCOC(=O)c1c(NC(=O)c2cc(-c3cccc(O)c3)on2)sc(C(C)=O)c1C	Mcl1 Noxa PPI 63.2
C=CCSC1=Nc2sccc2C2=NC(=O)CN12	Mcl1 Noxa PPI 56.5 (no result: Biofilm kill mix)
COc1ccc(NC(=O)/C(C#N)=C/c2ncc([N+](=O)[O-])n2C)c(OC)c1	none (no result: Mcl-1 Bim block)
O=C1Nc2ccccc2/C1=N\N=C\c1ccc(O)c(O)c1	Mcl1 Noxa PPI 65.4 (no result: Mcl-1 Bim block)
CC(=O)c1cccc(NC(=O)C(Sc2ncnc3ccccc23)c2ccccc2)c1 (stereo not drawn)	Mcl1 Bid PPI 56.2
CC(C)c1ccc(NS(=O)(=O)c2ccc(Cl)nc2)cc1	Mcl1 Bid PPI 54.7
Cc1c(NC(=O)COC(=O)c2cc(-c3ccc(-c4ccccc4)cc3)nc3ccccc23)c(=O)n(-c2ccccc2)n1C	Mcl1 Bid PPI 82
COc1ccccc1N1C(=O)C(Cl)=C(Nc2ccccc2O)C1=O	Mcl1 Noxa PPI 75.8
Cc1ccc2nc3nc(NCC4CCCO4)c(C(=O)NC4CCCC4)cc3c(=O)n2c1 (stereo not drawn)	Hck-Nef inh 164
O=C(Oc1cc(=O)oc2c1c(=O)n1c3c(cccc23)CC1)c1ccc(F)cc1	none (no result: Mcl-1 Bim block)
COc1ccccc1C(=O)Nc1ccc(S(=O)(=O)Nc2cc(C)nc(C)n2)cc1	none (no result: Biofilm kill mix)
CNc1ccc(Br)cc(C(=O)/C=C/c2cccc(OC)c2)c1=O	Mcl1 Noxa PPI 81
Cc1cccc(C)c1NC(=O)N1C2CCC1CC(O)(c1cccnc1)C2 (stereo not drawn)	Mcl1 Noxa PPI 53.0
Cc1ccc(NC(=O)CCC(=O)c2cccs2)cc1	none (no result: Biofilm kill mix)
CCOc1ccccc1NC(=O)c1cc(C(=O)Nc2ccccc2OCC)cc(N2C(=O)CCC2=O)c1	none
CCc1nc(-c2ccccc2)c2ccccn12	Mcl1 Noxa PPI 62
COc1ccc(/C=N/NC(=O)c2nn(-c3ccccc3)c(=O)c3c(N)scc23)cc1	Mcl1 Noxa PPI 55 (no result: Biofilm kill mix)
O=C1CSC(c2ccncc2)N1Cc1ccco1 (stereo not drawn)	none (no result: Biofilm kill mix)
COc1ccc(/C=C/c2nnc(NC(=O)C(C)(C)C)s2)cc1	none (no result: Mcl-1 Bim block)
CCn1c(SCC(=O)Nc2cc(C)on2)nc2sc3c(c2c1=O)CCCC3	Hck-Nef inh 53
COc1ccc(-c2cc(C(=O)OC(C)C(=O)Nc3c(C)n(C)n(-c4ccccc4)c3=O)c3ccccc3n2)cc1 (stereo not drawn)	none
Nc1ccccc1-c1nc2ccccc2s1	14-3-3 Bad inh 72.8
CCCN1Cc2cccc(C(=O)N3CCN(c4ccc(OC)cc4)CC3)c2C1=O	none
FC(F)(F)c1nc(-c2cccs2)ncc1-c1nnnn1-c1ccc(Cl)cc1	Mcl1 Bid PPI 64.8 (no result: Biofilm kill mix)
CC(=O)c1ccc(OCC(O)CN2CCOCC2)cc1 (stereo not drawn)	Mcl1 Noxa PPI 64 (no result: Biofilm kill mix)
CCCCCCCCOC(=O)c1c(CSC(=N)N)n(C)c2cc(Br)c(OC(C)=O)cc12	14-3-3 Bad inh 85.2 (no result: Mcl-1 Bim block)
Cc1c(OCC(F)(F)F)ccnc1CS(=O)c1nc2ccccc2[nH]1 (stereo not drawn)	Mcl1 Noxa PPI 70!
COC(=O)C1=C(C(=O)OC)C(c2ccccc2O)c2sc(=O)[nH]c2S1 (stereo not drawn)	Mcl1 Noxa PPI 56.5
Cc1ccc2nc(C)c(C(=O)O)cc2c1	none
COc1ccc(/C=N/NC(=O)c2nn(-c3ccc(C)c(C)c3)c(=O)c3ccccc23)cc1	none (no result: Biofilm kill mix)
Oc1[nH]c2ccc(Br)cc2c1N=NC(=S)Nc1ccc(F)cc1	none (no result: Mcl-1 Bim block)
COc1ccc2nc(Nc3nc(CSc4nc5ccccc5[nH]4)cc(=O)[nH]3)nc(C)c2c1	Mcl1 Bid PPI 55.8
CN(C(=O)c1ccno1)c1nnc(-c2cnccn2)s1	none (no result: Biofilm kill mix)
CCOC(=O)C1CCN(C(=O)c2cccnc2Oc2ccc(Cl)cc2)CC1	none (no result: Mcl-1 Bim block)
COc1cccc(CNC(=O)C23CN(Cc4ccccc4)CC2C(c2ccc([N+](=O)[O-])cc2)=NO3)c1 (stereo not drawn)	14-3-3 Bad inh 71.3 (no result: Biofilm kill mix)
CSC1=NSC2=NC(=O)/C(=C/c3coc4ccc(O)cc4c3=O)C(=N)N12	Mcl1 Noxa PPI 62
COCCN1Cc2cccc(C(=O)NCCCN3CCCC3=O)c2C1=O	none (no result: Mcl-1 Bim block)
CC(Sc1ccc(Cl)cc1)C(=O)Nc1ccccc1-c1ccccc1 (stereo not drawn)	Mcl1 Noxa PPI 71.2
CCCNC(=O)CSc1nc2ccccc2c(=O)n1CCC	none
COC(=O)c1c(C)oc(C)c1S(=O)(=O)N(C)C1CCCCC1	none (no result: Mcl-1 Bim block)
Cc1nc(C)c(C(=O)C2=C(O)C(=O)N(CCCn3ccnc3)C2c2ccc(Cl)cc2)s1 (stereo not drawn)	none (no result: Biofilm kill mix)
Cc1cccc(NC2=CC(=O)OC(C)C2)c1 (stereo not drawn)	14-3-3 Bad inh 80.8 (no result: Biofilm kill mix)
Cn1cc(CN2CCCC(CO)(Cc3cccc(Cl)c3)C2)cn1 (stereo not drawn)	Mcl1 Noxa PPI 68
Cc1c(NC2=C(Cl)C(=O)N(c3ccccc3)C2=O)c(=O)n(-c2ccccc2)n1C	none (no result: Biofilm kill mix)
Fc1cccc(CSc2ccc(-c3ccco3)nn2)c1	none
Nc1nc(N)c2cc(Sc3ccc4ccccc4c3)ccc2n1	Mcl1 Noxa PPI 84 (no result: Mcl-1 Bim block)
Cc1nc(SCC(O)CO)c([N+](=O)[O-])[nH]1 (stereo not drawn)	none (no result: Biofilm kill mix)
Cc1cc(-c2nnc(SCC(=O)c3ccc4c(c3)OCCO4)o2)no1	Mcl1 Noxa PPI 59
CC1(N(O)/C=C2\C=CC=CC2=O)CCCCC1=O (stereo not drawn)	none (no result: Mcl-1 Bim block)
Cc1csc(NC(=O)CSc2nnc3c4ccccc4nc(C(C)(C)C)n23)n1	none (no result: Biofilm kill mix)
COc1ccc(O)c(-c2[nH]ncc2C(=O)c2ccccc2C)c1	none (no result: Biofilm kill mix)
